Laboratory results: ChEMBL document CHEMBL4689842, “EUbOPEN Chemogenomics Library wave 1” (2021)
Where “and” joins values, the source holds several entries; their conditions need not be identical. Identical values can stand only once.

Test system: U2OS
Test: Multiplex assay against U2OS
Format: toxicity, cell-based
Settings: human
In short: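 Four dyes were applied at seeding to live cells: Hoechst33342, BioTracker Green Microtubule Cytoskeleton Dye, MitoTracker Red and Annexin V Alexa Fluor 680. Imaging after compound addition used a CQ1 microscope at 37°C and 5% CO2. CellPathfinder machine-learning gating then sorted cells into Hoechst high-intensity objects or normal cells, normal cells into healthy, pyknosed or fragmented nuclei, and pyknosed cells into mitotic or apoptotic, with tubulin, mitochondrial-mass and membrane-permeability phenotypes given as per cents of healthy-nucleus cells.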

[1] = 12 h, 1 µM, compound concentration 1 uM, replicate 1
[2] = 12 h, 1 µM, compound concentration 1 uM, replicate 2
[3] = 12 h, 10 µM, compound concentration 10 uM, replicate 1
[4] = 12 h, 10 µM, compound concentration 10 uM, replicate 2
[5] = 24 h, 1 µM, compound concentration 1 uM, replicate 1
[6] = 24 h, 1 µM, compound concentration 1 uM, replicate 2
[7] = 24 h, 10 µM, compound concentration 10 uM, replicate 1
[8] = 24 h, 10 µM, compound concentration 10 uM, replicate 2

CCC1=C[C@@H]2C[N@](C1)Cc1c([nH]c3ccccc13)[C@@](C(=O)OC)(c1cc3c(cc1OC)N(C)[C@H]1[C@@](O)(C(=O)OC)[C@H](OC(C)=O)[C@]4(CC)C=CCN5CC[C@]31[C@@H]54)C2.O=C(O)C(O)C(O)C(=O)O.O=C(O)C(O)C(O)C(=O)O [VINORELBINE TARTRATE]
Population Apoptotic (%) [1]: 55% and 29%
Population Fragmented Nuclei (%) [1]: 14% and 9%
Population Healthy Nuclei (%) [1]: 59% and 76%
Population Mitochondria Different-Phenotype (%) [1]: 34% and 22%
Population Mitotic Cells (%) [1]: 44% and 70%
Population Normal (%) [1]: 97% and 92%
Population Pyknosed Nuclei (%) [1]: 25% and 14%
Population Tubulin-Different-Phenotype (%) [1]: 26%
Population Fragmented Nuclei (%) [2]: 22%
Population Healthy Nuclei (%) [2]: 50% and 69%
Population Hoechst High Intensity Objects (%) [2]: 16% and 20%
Population Mitochondria Different-Phenotype (%) [2]: 30%
Population Mitotic Cells (%) [2]: 36% and 80%
Population Normal (%) [2]: 83% and 79%
Population Pyknosed Nuclei (%) [2]: 27% and 16%
Population Tubulin-Different-Phenotype (%) [2]: 45% and 34%
Population Apoptotic (%) [3]: 53% and 34%
Population Fragmented Nuclei (%) [3]: 14% and 8%
Population Healthy Nuclei (%) [3]: 74% and 76%
Population Hoechst High Intensity Objects (%) [3]: 6% and 8%
Population Mitochondria Different-Phenotype (%) [3]: 35% and 24%
Population Mitotic Cells (%) [3]: 46% and 65%
Population Normal (%) [3]: 93% and 91%
Population Pyknosed Nuclei (%) [3]: 11% and 14%
Population Tubulin-Different-Phenotype (%) [3]: 20% and 18%
Total Cell Count [3]: 168 and 185
Population Fragmented Nuclei (%) [4]: 12% and 11%
Population Healthy Nuclei (%) [4]: 58% and 67%
Population Hoechst High Intensity Objects (%) [4]: 13% and 18%
Population Membrane Permeable-Phenotype (%) [4]: 56% and 20%
Population Mitochondria Different-Phenotype (%) [4]: 45% and 18%
Population Mitotic Cells (%) [4]: 40% and 82%
Population Normal (%) [4]: 86% and 81%
Population Pyknosed Nuclei (%) [4]: 29% and 21%
Population Tubulin-Different-Phenotype (%) [4]: 45%
Total Cell Count [4]: 132 and 78
Population Apoptotic (%) [5]: 35% and 65%
Population Fragmented Nuclei (%) [5]: 20% and 14%
Population Healthy Nuclei (%) [5]: 49% and 56%
Population Hoechst High Intensity Objects (%) [5]: 1% and 3%
Population Membrane Permeable-Phenotype (%) [5]: 21% and 52%
Population Mitochondria Different-Phenotype (%) [5]: 26% and 37%
Population Mitotic Cells (%) [5]: 64% and 34%
Population Normal (%) [5]: 98% and 96%
Population Pyknosed Nuclei (%) [5]: 30% and 28%
Population Tubulin-Different-Phenotype (%) [5]: 41% and 34%
Population Apoptotic (%) [6]: 61%
Population Fragmented Nuclei (%) [6]: 30% and 22%
Population Healthy Nuclei (%) [6]: 36% and 59%
Population Hoechst High Intensity Objects (%) [6]: 11% and 15%
Population Membrane Permeable-Phenotype (%) [6]: 60% and 22%
Population Mitochondria Different-Phenotype (%) [6]: 40%
Population Mitotic Cells (%) [6]: 38%
Population Normal (%) [6]: 88% and 84%
Population Pyknosed Nuclei (%) [6]: 33% and 18%
Population Tubulin-Different-Phenotype (%) [6]: 62% and 31%
Population Apoptotic (%) [7]: 63% and 43%
Population Fragmented Nuclei (%) [7]: 18% and 14%
Population Healthy Nuclei (%) [7]: 55%
Population Hoechst High Intensity Objects (%) [7]: 7% and 4%
Population Membrane Permeable-Phenotype (%) [7]: 55%
Population Mitochondria Different-Phenotype (%) [7]: 29% and 33%
Population Mitotic Cells (%) [7]: 36% and 56%
Population Normal (%) [7]: 92% and 95%
Population Pyknosed Nuclei (%) [7]: 25% and 30%
Population Tubulin-Different-Phenotype (%) [7]: 29% and 34%
Total Cell Count [7]: 176 and 207
Population Apoptotic (%) [8]: 82% and 47%
Population Fragmented Nuclei (%) [8]: 21% and 17%
Population Healthy Nuclei (%) [8]: 43%
Population Hoechst High Intensity Objects (%) [8]: 9% and 14%
Population Mitochondria Different-Phenotype (%) [8]: 43% and 22%
Population Normal (%) [8]: 90% and 85%
Population Pyknosed Nuclei (%) [8]: 34% and 26%
Population Tubulin-Different-Phenotype (%) [8]: 38% and 22%
Total Cell Count [8]: 147 and 90

Cc1cc(C)c(-n2ccn3nc(-c4cccnc4)cc23)cc1NC(=O)c1cc(C#N)cc(S(F)(F)(F)(F)F)c1 [BAY-826]
Population Apoptotic (%) [1]: 68% and 80%
Population Fragmented Nuclei (%) [1]: 11% and 8%
Population Healthy Nuclei (%) [1]: 75% and 87%
Population Hoechst High Intensity Objects (%) [1]: 4%
Population Membrane Permeable-Phenotype (%) [1]: 45% and 44%
Population Mitochondria Different-Phenotype (%) [1]: 41% and 26%
Population Mitotic Cells (%) [1]: 31% and 20%
Population Normal (%) [1]: 95%
Population Pyknosed Nuclei (%) [1]: 13% and 5%
Population Tubulin-Different-Phenotype (%) [1]: 99% and 93%
Total Cell Count [1]: 168 and 105
Population Apoptotic (%) [2]: 75% and 78%
Population Fragmented Nuclei (%) [2]: 13% and 15%
Population Healthy Nuclei (%) [2]: 81% and 69%
Population Hoechst High Intensity Objects (%) [2]: 11% and 12%
Population Membrane Permeable-Phenotype (%) [2]: 36% and 35%
Population Mitochondria Different-Phenotype (%) [2]: 27% and 79%
Population Mitotic Cells (%) [2]: 25% and 21%
Population Normal (%) [2]: 88% and 87%
Population Pyknosed Nuclei (%) [2]: 15%
Population Tubulin-Different-Phenotype (%) [2]: 68% and 100%
Total Cell Count [2]: 85
Population Apoptotic (%) [5]: 50% and 85%
Population Fragmented Nuclei (%) [5]: 9%
Population Healthy Nuclei (%) [5]: 82% and 53%
Population Hoechst High Intensity Objects (%) [5]: 5%
Population Membrane Permeable-Phenotype (%) [5]: 36% and 51%
Population Mitochondria Different-Phenotype (%) [5]: 44% and 78%
Population Normal (%) [5]: 94%
Population Tubulin-Different-Phenotype (%) [5]: 63%
Total Cell Count [5]: 134 and 155
Population Apoptotic (%) [6]: 80% and 70%
Population Fragmented Nuclei (%) [6]: 19% and 10%
Population Healthy Nuclei (%) [6]: 50% and 78%
Population Hoechst High Intensity Objects (%) [6]: 13% and 9%
Population Membrane Permeable-Phenotype (%) [6]: 56% and 28%
Population Mitotic Cells (%) [6]: 19% and 30%
Population Normal (%) [6]: 87% and 90%
Population Pyknosed Nuclei (%) [6]: 29% and 11%
Population Tubulin-Different-Phenotype (%) [6]: 100% and 48%
Total Cell Count [6]: 100 and 98
